Assay outcomes: PubChem BioAssay, The Scripps Research Institute Molecular Screening Center
Only some compounds are listed: those with a hit (about 4.6% of all), similar ones and a draw of the others.
GPR7 antagonist = GPR7 receptor antagonists, primary screen, cell-based, fluorescence, single concentration; inhibition, % at 4.4 µM; GPR7-expressing cells, fluorescence antagonist assay; 290,000 tested, 1.1% active; Neuropeptides B/W receptor type 1 (Homo sapiens), P48145; in the data active = inhibition above about 16%, passing the limit was not always enough;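 also: cells stimulated with the agonist NPW; 0% = agonist with vehicle and 100% = vehicle without agonist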
Target sequence (P48145 whole entry, looked up): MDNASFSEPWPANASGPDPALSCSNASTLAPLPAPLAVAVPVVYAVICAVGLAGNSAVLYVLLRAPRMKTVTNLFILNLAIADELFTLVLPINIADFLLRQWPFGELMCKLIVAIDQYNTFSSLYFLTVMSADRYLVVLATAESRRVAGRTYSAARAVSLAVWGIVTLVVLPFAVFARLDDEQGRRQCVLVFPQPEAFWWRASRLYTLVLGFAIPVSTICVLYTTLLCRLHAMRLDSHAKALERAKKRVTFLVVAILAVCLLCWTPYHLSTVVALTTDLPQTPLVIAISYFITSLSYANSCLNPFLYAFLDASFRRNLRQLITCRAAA
OX1R antag-1 = OX1R (HCRTR1) antagonists, primary screen, fluorescence, CHO/OX1R cells, Fluo-8 calcium, orexin A; Orexin/Hypocretin receptor type 1 (Homo sapiens), O43613; inhibition, % at 5 µM; 330,000 tested, 0.43% active; Fluo-8 calcium fluorescence;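 active = inhibition above its plate's threshold, mean inhibition of all tested compounds on the plate plus 3 SD, cut at about 37% in these data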;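 also: 0% = orexin A challenge wells and 100% = SB-334867-A antagonist wells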
TAAR1 antagonist = human TAAR1 antagonists, primary screen, Fluo-8 calcium fluorescence, CHO RD-HGA16 cells; Trace amine-associated receptor 1 (Homo sapiens), Q96RJ0; antagonist; inhibition, % at 3 µM; 360,000 tested, 1.5% active; AID 624466, 2012;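 active = inhibition above a per-plate cutoff, the mean inhibition of test compounds on that plate plus 3 SD, cut at about 49% in these data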;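 also: 0% = DMSO plus EC80 beta-PEA response and 100% = DMSO alone without agonist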
Target sequence (Q96RJ0 whole entry, looked up): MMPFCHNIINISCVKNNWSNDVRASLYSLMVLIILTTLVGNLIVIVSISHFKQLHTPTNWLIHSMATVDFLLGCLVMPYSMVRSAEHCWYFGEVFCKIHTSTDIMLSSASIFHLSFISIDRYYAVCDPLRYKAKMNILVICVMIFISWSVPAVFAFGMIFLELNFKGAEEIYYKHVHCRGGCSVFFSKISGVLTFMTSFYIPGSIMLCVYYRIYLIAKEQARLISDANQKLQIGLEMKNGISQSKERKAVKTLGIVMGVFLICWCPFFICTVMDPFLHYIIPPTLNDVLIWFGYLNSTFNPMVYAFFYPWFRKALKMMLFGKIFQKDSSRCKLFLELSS
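Test system – hTAAR1-expressing CHO RD-HGA16 cells, Gα16-coupled · Reagent – β-PEA at EC80 concentration, post-compound challenge · Compound dosing – 3 µM, single point · Timing – 140 s kinetic read after compound, 140 s after agonist · Detection – Fluo-8 intracellular calcium dye fluorescence, real-time kinetic reads · Control set – DMSO and EC80 PEA controls · Repeats – n of 1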
OX1R antag-2 = antagonists of human orexin 1 receptor (OX1R) | OX1R-expressing cells, FRET antagonist read-out | inhibition, % at 6.6 µM | 330,000 tested, 1.8% active; in the data active = inhibition mostly above about 38%, no sharp cut-off; inactive = mostly below about 40%;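 also: 0% = agonist challenge alone and 100% = reference antagonist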
CHO parental Ca = ATP-evoked calcium signal inhibitors, parental CHO, primary screen, counter-screen for OX1R antagonist project, cell-based, fluorescence, Fluo-8 calcium dye; parental CHO-K1, ATP-induced calcium, Fluo-8 fluorescence; inhibition, % at 5.6 µM; 330,000 tested, 0.63% active;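 active = inhibition above that plate's mean sample inhibition plus 3 SD, cut at about 26% in these data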;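 also: 0% = ATP-challenged DMSO wells and 100% = DMSO wells without ATP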
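Measured by: calcium-sensitive Fluo-8 fluorescence / Test system: CHO parental line / Controls: ATP-challenged DMSO wells low, unchallenged DMSO wells high / Measure: % inhibition / Compound: single nominal dose of 5.6 µM per compound / Replicates: single well per compound, no replicates / Reagent: ATP as calcium-mobilizing challenge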
TAAR1 agonist = human TAAR1 agonists, primary screen, Fluo-8 calcium fluorescence, CHO RD-HGA16 cells; vehicle wells 0%, saturating PEA agonist 100%; activation, % at 3 µM; 360,000 tested, 0.99% active;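 active = activation above the mean activation of all test compounds in the run plus 3 SD, cut at about 38% in these data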
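System: CHO RD-HGA16 cells carrying human TAAR1 plus Gα16; Incubation: 17-24 h seeding, 75 min 37 °C dye, 30 min RT; Measured by: Fluo-8 fluorescence, 5 s baseline then 140 s kinetic read; Control set: DMSO and PEA EC100; Replication: single well for each compound.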
TAAR1 nonsel count = nonselective antagonists in TAAR1 counter-screen cells, counter-screen for hTAAR1 antagonist project, cell-based, fluorescence, calcium; shares compounds with TAAR1 antagonist; counterscreen cell line, antagonist mode; inhibition, % at 3 µM; 2,400 tested, 77% active; AID 651780, 2012; in the data active = inhibition above about 22%;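 also: CHO-Ga16 host cells stimulated with ATP at an EC80 level; 0% = agonist EC80 plus vehicle and 100% = vehicle without agonist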
TAAR1 antag conf = human TAAR1 antagonists, retest of hits, confirmation, cell-based, fluorescence | shares compounds with TAAR1 antagonist | TAAR1-expressing cells, fluorescence antagonist read-out | inhibition, % at 3 µM | 2,400 tested, 40% active; in the data active = inhibition above about 49%;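 also: CHO-Ga16 host cells challenged with agonist PEA near its EC80; 0% = agonist at EC80 plus vehicle and 100% = vehicle with no agonist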
Ga16 ag counter = calcium activation in Ga16-expressing cells, counter-screen for TAAR1 antagonist project, cell-based, fluorescence. shares compounds with TAAR1 antagonist. agonist counterscreen. activation, % at 3 µM. 2,400 tested, 18% active; in the data active = activation above about 12%;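 also: 0% = vehicle wells and 100% = saturating stimulus response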
TAAR1 ag count = TAAR1 activation by candidate antagonists – cell-based, fluorescence, counter-screen for TAAR1 antagonist project; AID 651955, 2012; shares compounds with TAAR1 antagonist; 2,400 tested, 2% active; hTAAR1 cell line, agonist mode; activation, % at 3 µM; in the data active = activation above about 37%;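 also: CHO cells stably expressing TAAR1 with calcium dye readout; 0% = DMSO vehicle and 100% = full agonist response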
* hit, by the source's call.

Screening Cc1cc(NC(=O)CN2CCN(c3ccc(O)cc3)CC2)no1 returned GPR7 antagonist 0, OX1R antag-1 10, TAAR1 antagonist -5, OX1R antag-2 7, CHO parental Ca 2 and TAAR1 agonist 5.
For C[C@@H]1CN([C@@H](C)CO)C(=O)CCCn2cc(nn2)CO[C@H]1CN(C)S(C)(=O)=O the results were TAAR1 antagonist 16 and TAAR1 agonist 2.
For CCOc1nc(Nc2ccc(OC)c(Cl)c2)nc(OCC)n1 the results were GPR7 antagonist -2, OX1R antag-1 -32, TAAR1 antagonist -4, OX1R antag-2 12, CHO parental Ca -20 and TAAR1 agonist 9.
Screening Cc1ccc(/C=C2\SC(N3CCCCC3)=NC2=O)cc1 returned GPR7 antagonist -7, OX1R antag-1 -11, TAAR1 antagonist -18, OX1R antag-2 16, CHO parental Ca -14 and TAAR1 agonist 1.
CCN1CCN(CC(=O)Nc2ccc(Cl)c(Cl)c2)C(=O)C1=O was read as GPR7 antagonist 3, OX1R antag-1 -4, TAAR1 antagonist 4, OX1R antag-2 13, CHO parental Ca 8 and TAAR1 agonist 10.
Screening Cc1nn(C)cc1CN(C)C(=O)c1cc(-c2ccccc2)nc2ccc(Br)cc12 returned GPR7 antagonist -6, OX1R antag-1 -22, TAAR1 antagonist 65*, OX1R antag-2 22, CHO parental Ca -26, TAAR1 agonist 17, TAAR1 nonsel count 37*, TAAR1 antag conf 54*, Ga16 ag counter 8 and TAAR1 ag count 8.
Screening CCOC(=O)C1=C(C)NC(C)=C(C(=O)OCC)C1C(=O)OCC(=O)NC1(C#N)CCCCC1 returned OX1R antag-1 -20, TAAR1 antagonist 63*, OX1R antag-2 2, CHO parental Ca -28, TAAR1 agonist 17, TAAR1 nonsel count 29*, TAAR1 antag conf 54*, Ga16 ag counter 9 and TAAR1 ag count 9.
`CC1(C)C(=O)N(CCN2CCC(C(=O)c3ccc(F)cc3)CC2)c2ccccc21` gave OX1R antag-1 -17, TAAR1 antagonist 87*, OX1R antag-2 19, CHO parental Ca -14, TAAR1 agonist 13, TAAR1 nonsel count 37*, TAAR1 antag conf 56*, Ga16 ag counter 12* and TAAR1 ag count 10.
For Cc1ccc(S(=O)(=O)N[C@@H](C)CO)cc1 the results were TAAR1 antagonist -11 and TAAR1 agonist 2.
c1ccc(CCc2cn(C[C@H]3CC[C@@H]([C@@H]4CC[C@H](Cn5cc(CCc6ccccc6)nn5)O4)O3)nn2)cc1 was read as GPR7 antagonist 8, OX1R antag-1 -22, TAAR1 antagonist 57*, OX1R antag-2 17, CHO parental Ca -6, TAAR1 agonist 26, TAAR1 nonsel count 32*, TAAR1 antag conf 57*, Ga16 ag counter 13* and TAAR1 ag count 13.
`Cc1c(C(=O)NCc2ccc3c(c2)cc(C)n3C)cccc1[N+](=O)[O-]` gave GPR7 antagonist -22, OX1R antag-1 -42, TAAR1 antagonist 67*, OX1R antag-2 2, CHO parental Ca -5, TAAR1 agonist 10, TAAR1 nonsel count 30*, TAAR1 antag conf 51*, Ga16 ag counter 7 and TAAR1 ag count 8.
For COc1cc2c(cc1NC(=O)COC(=O)Cn1cnc3ccccc31)oc1ccccc12 the results were GPR7 antagonist -1, TAAR1 antagonist 49*, TAAR1 agonist 11, TAAR1 nonsel count 18, TAAR1 antag conf 13, Ga16 ag counter 5 and TAAR1 ag count 1.
For CC(C(=O)Nc1nc(-c2ccc(F)c(F)c2)cs1)N1C(=O)C2CC=CCC2C1=O (centres undefined) the results were OX1R antag-1 13, TAAR1 antagonist 78*, OX1R antag-2 16, CHO parental Ca 1, TAAR1 agonist 19, TAAR1 nonsel count 45*, TAAR1 antag conf 60*, Ga16 ag counter 11 and TAAR1 ag count 9.
`CC(C)C(c1nnnn1Cc1ccc(F)cc1)N1CCN(C2CCCC2)CC1` (centres undefined) gave GPR7 antagonist -4, OX1R antag-1 -26, TAAR1 antagonist -19, OX1R antag-2 8, CHO parental Ca 2 and TAAR1 agonist 1.
COc1ccc(CC(=O)Nc2cccc(-c3nnc(-c4ccccc4)o3)c2)cc1OC was read as GPR7 antagonist -17, TAAR1 antagonist 71*, TAAR1 agonist 29, TAAR1 nonsel count 57*, TAAR1 antag conf 73*, Ga16 ag counter 18* and TAAR1 ag count 17.
Screening COc1cc(-n2c(C)cc(O)cc2=O)ccc1Cl returned TAAR1 antagonist -12 and TAAR1 agonist 0.
For COC(=O)c1c(-c2ccc(OC)cc2)oc2ccc(-c3cc(OC)c(OC)c(OC)c3)cc12 the results were OX1R antag-1 -18, TAAR1 antagonist 58*, OX1R antag-2 5, CHO parental Ca -16, TAAR1 agonist 7, TAAR1 nonsel count 14, TAAR1 antag conf 32, Ga16 ag counter 3 and TAAR1 ag count 9.
For O=C(Nc1nc(-c2nc3ccccc3s2)cs1)C1COc2ccccc2O1 (centres undefined) the results were GPR7 antagonist -3, OX1R antag-1 -26, TAAR1 antagonist 60*, OX1R antag-2 26, CHO parental Ca -11, TAAR1 agonist 0, TAAR1 nonsel count 26*, TAAR1 antag conf 33, Ga16 ag counter 8 and TAAR1 ag count 8.
